Measurements from paper PMC2216779 (The Journal of General Physiology, 1993).
Values joined by “and” are separate entries in the source; they are usually repeats but may differ in a detail not shown here. Equal values may be shown once. Read-outs that look alike come from different tables or passages of the source.

How the values were obtained:
[1] = system: chloride conductance of the human red cell membrane; assay: Conductance studies of net; assay type: cell-based; conditions: 16 µM DIDS; calculated from Bennekou and Stampe (1988) data
[2] = system: band 3 protein, DIDS binding site; conditions: cited from earlier work
[3] = system: chloride conductance of the human red cell membrane; conditions: ref Bennekou and Stampe (1988); cited from earlier work
[4] = molecular target: T1, chloride transport in human red blood cells; capnophorin (band 3 or AE1) (Homo sapiens, UniProt P02730); assay: 36Cl- efflux; assay type: cell-based; conditions: 38C
T1 sequence (P02730 1-911): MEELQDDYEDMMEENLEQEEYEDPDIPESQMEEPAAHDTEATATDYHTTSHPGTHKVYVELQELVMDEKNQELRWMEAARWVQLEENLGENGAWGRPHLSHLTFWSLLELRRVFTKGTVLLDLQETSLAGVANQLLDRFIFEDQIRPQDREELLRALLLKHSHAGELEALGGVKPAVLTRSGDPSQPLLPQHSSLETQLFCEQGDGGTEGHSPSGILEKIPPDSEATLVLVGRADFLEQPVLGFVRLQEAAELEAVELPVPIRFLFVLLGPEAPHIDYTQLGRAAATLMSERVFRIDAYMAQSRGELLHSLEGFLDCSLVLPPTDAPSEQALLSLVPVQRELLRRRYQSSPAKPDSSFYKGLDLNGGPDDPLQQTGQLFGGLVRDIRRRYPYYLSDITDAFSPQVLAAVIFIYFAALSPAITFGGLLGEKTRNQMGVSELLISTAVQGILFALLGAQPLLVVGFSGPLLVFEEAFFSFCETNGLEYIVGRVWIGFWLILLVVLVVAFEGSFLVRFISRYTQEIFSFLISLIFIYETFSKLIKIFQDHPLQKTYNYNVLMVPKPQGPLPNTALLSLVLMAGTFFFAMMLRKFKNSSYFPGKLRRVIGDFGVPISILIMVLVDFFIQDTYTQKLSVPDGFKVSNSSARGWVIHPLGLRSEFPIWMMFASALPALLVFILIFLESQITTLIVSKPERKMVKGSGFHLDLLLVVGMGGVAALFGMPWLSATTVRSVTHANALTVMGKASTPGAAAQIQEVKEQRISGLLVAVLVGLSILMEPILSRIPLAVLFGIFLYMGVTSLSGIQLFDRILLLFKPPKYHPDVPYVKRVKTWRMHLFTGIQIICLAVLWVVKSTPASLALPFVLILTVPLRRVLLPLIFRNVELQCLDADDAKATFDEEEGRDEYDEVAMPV
How it was run: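 Fresh heparinized human blood washed four times in medium A (150 mM KCl, 0.5–2 mM KH2PO4, pH 7.2), buffy coat removed. Covalent labelling: ~50% hematocrit, 50 µM DIDS, 38°C, 45 min, then washes in medium A. Cells loaded with 3.7–18.5 kBq 36Cl per ml suspension and packed. Tracer efflux measured at 38°C, pH 7.2, by Millipore-Swinnex filtration or continuous flow tube. Rate constant taken from extracellular radioactivity over time, corrected for trapped isotope.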

[5] = system: residual chloride transport in DIDS-C human red blood cells; assay: 36Cl- efflux in DIDS-C cells; assay type: cell-based
[6] = molecular target: human erythrocyte anion transporter; conditions: read-out: Dissociation constant of DNDS binding, ref Frohlich (1982), cited from earlier work

For `O=S(=O)(O)c1cc(N=C=S)ccc1C=Cc1ccc(N=C=S)cc1S(=O)(=O)O` [DIDS, 4,4'-diisothiocyanostilbene-2,2'-disulfonic acid], the “Reduction of conductive component of chloride efflux” value [1] is listed as 96.4%, the “Reduction of conductive component of chloride efflux, fold” value [1] is listed as 28 times and the “Half-time for irreversible DIDS binding” value ([2]; 0C, ref Janas et al., 1989) is listed as ~ 3 h. The “Time constant 1/k of irreversible DIDS binding” value ([2]; 38C, ref Janas et al., 1989) was 2.2 rain, the “Inhibition of conductive flow of chloride” value [3] was ~ 100% and the “Chloride efflux after DIDS binding procedure performed once” value ([4]; 50 µM DIDS, 45 min, n = 10) was 96.3 [SD-+ 8.1] pmol cm-2 s-1. The “Chloride efflux after DIDS binding procedure performed twice” value ([4]; 50 µM DIDS, 45 min, n = 10) was 94.1 [SD ~ 11.0] pmol cm-2 s-1, the “Irreversible inhibition of chloride transport by maximum covalent DIDS binding” value ([4]; DIDS-C cells vs control cells, pH 7.2) was 99.8% and the “Chloride self-exchange flux in DIDS-C cells” value ([4]; covalently bound DIDS, pH 7.2, n = 30) was 106 pmol cm-2 s-1 and 106 (SD + 17) pmol cm-2 s-1. For the same compound, the “Half-time for chloride tracer efflux in DIDS-C cells” value ([4]; found experimentally) was 29 s and the “Chloride flux in DIDS-CR cells” value ([5]; covalent DIDS + 50 µM DIDS in flux medium, 38C, pH 7.2, n = 15) was 0.60 [SD -- 0,16] pmol cm-2 s-1.

For `O=[N+]([O-])c1ccc(C=Cc2ccc([N+](=O)[O-])cc2S(=O)(=O)O)c(S(=O)(=O)O)c1` [DNDS, 4,4'-dinitrostilbene-2,2'-disulfonate], the Kd ([6]; 0C) is listed as 84 nM, the Kd ([6]; 10C) is listed as 86 nM and the Kd ([6]; 20C) is listed as 90 nM.

For `O=S(=O)(O)c1cc(N=C=S)ccc1CCc1ccc(N=C=S)cc1S(=O)(=O)O` [H2DIDS, 4,4'-diisothiocyano-dihydrostilbene-2,2'-disulfonic acid], the “Rate of binding to the DIDS binding site relative to DIDS” value ([2]; 0C, ref Shami, Rothstein, and Knauf, 1978) is listed as “binds much faster than DIDS”.

For `CC(C)[C@@H]1NC(=O)[C@H](C)OC(=O)[C@@H](C(C)C)NC(=O)[C@@H](C(C)C)OC(=O)[C@H](C(C)C)NC(=O)[C@H](C)OC(=O)[C@@H](C(C)C)NC(=O)[C@@H](C(C)C)OC(=O)[C@H](C(C)C)NC(=O)[C@H](C)OC(=O)[C@@H](C(C)C)NC(=O)[C@@H](C(C)C)OC1=O` [valinomycin], the “Effect on initial 36Cl influx rate” value ([5]; valinomycin 1 µM, extracellular chloride < 1 mM) was “no detectable effect”.
